Results collected from several papers.
Target: Mitogen-activated protein kinase kinase kinase kinase 3 (MAP4K3, Homo sapiens, UniProt Q8IVH8)
Sequence (Q8IVH8 1-894, as in one of the studies): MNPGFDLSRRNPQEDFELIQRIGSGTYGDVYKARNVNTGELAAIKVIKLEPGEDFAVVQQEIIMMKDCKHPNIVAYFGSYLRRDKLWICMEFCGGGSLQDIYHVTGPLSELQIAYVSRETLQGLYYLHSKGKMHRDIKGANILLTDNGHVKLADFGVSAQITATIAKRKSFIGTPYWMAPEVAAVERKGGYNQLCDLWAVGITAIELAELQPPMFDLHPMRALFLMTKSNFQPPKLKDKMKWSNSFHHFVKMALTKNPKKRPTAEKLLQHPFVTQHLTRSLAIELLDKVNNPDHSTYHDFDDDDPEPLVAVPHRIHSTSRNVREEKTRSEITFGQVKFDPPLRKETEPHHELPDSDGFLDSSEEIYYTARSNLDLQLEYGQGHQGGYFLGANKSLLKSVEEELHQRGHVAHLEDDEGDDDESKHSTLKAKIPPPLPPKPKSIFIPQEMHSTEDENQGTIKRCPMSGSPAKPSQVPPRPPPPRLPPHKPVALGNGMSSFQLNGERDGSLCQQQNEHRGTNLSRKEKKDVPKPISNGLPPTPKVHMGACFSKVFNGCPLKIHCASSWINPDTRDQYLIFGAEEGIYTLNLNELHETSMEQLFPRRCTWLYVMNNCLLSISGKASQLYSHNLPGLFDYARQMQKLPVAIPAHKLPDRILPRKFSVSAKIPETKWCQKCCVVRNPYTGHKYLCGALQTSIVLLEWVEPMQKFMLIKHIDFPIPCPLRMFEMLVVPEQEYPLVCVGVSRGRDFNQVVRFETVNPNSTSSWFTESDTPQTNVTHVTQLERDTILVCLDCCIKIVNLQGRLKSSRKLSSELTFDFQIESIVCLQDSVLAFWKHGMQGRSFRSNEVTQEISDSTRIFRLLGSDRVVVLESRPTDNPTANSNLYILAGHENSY

SMILES | test | conditions | remaining binding [%]
O=C(Nc1cccnn1)N1CC(C/C=C/c2cncc(Oc3ccc(C(F)(F)F)cn3)n2)C1 | cell-free assay, competition with immobilised ligand | 1 µM | 100
COc1cnc(Nc2cccc(S(N)(=O)=O)c2)nc1N1CCN(c2ccccc2)C(=O)C1 | binding, competition with immobilised ligand | 1 µM | 95
CN(C)c1ncc(F)c(-c2cnn3ncccc23)n1 | binding | 1 µM | 100
O=C(Nc1c[nH]nc1C(=O)NC1CCNCC1)c1cc(F)cc(F)c1 | binding, competition with immobilised ligand | 1 µM | 74
CC(C)(O)c1cncc(-c2nc3ccc(F)cc3n2C2CC2)c1 | cell-free assay, competition with immobilised ligand | 1 µM | 100
c1cncc(-c2cccc(Nc3nccc(NC4CCCCC4)n3)c2)c1 | binding, competition with immobilised ligand | 10 µM | 83
COc1cnc(Nc2cccc(S(N)(=O)=O)c2)nc1N1CCN(c2ccccc2)CC1 | binding, competition with immobilised ligand | 1 µM | 98
N[C@@H]1CCN(c2nccc(-c3cnn4ncccc34)n2)C1 | binding | 1 µM | 76
CCN1CCN(Cc2ccc(C(=O)Nc3ccc(C)c(Oc4ccc5c(c4)CC(=O)N5)c3)cc2C(F)(F)F)CC1 | binding, competition with immobilised ligand | 1 µM | 76
O=C(N1CCS(=O)(=O)CC1)N1C[C@H](c2ccc(OC(F)(F)F)cc2)C[C@H](c2nc(C3CC3)no2)C1 | cell-free assay, competition with immobilised ligand | 1 µM | 100
C[C@H]1CCN(c2nccc(-c3cnn4ncccc34)n2)C1 | binding | 1 µM | 100
CC1=C(C#N)[C@@H](c2ccc3[nH]nc(C)c3c2)C(C#N)=C(c2ccc(Cl)cc2)N1 | cell-free assay, competition with immobilised ligand | 1 µM | 100
CN(c1nccc(-c2cnn3ncccc23)n1)C1CC1 | binding | 1 µM | 100
CN([C@@H]1CCc2c(CC(=O)O)c3cc(S(C)(=O)=O)ccc3n2C1)S(=O)(=O)c1ccc(F)cc1 | cell-free assay, competition with immobilised ligand | 1 µM | 100
O=C(NCCCN1CCOCC1)c1ccc(Nc2nccc(-c3cc4ccccc4s3)n2)cc1 | binding, competition with immobilised ligand | 1 µM | 65
COc1ccnn2ncc(-c3ccnc(N(C)C)n3)c12 | binding | 1 µM | 100
O=C(NCCCN1CCOCC1)c1ccc(Nc2ncc(Cl)c(-c3ccc(Cl)s3)n2)cc1 | binding, competition with immobilised ligand | 1 µM | 38
CN(CCCC(F)(F)F)c1nccc(-c2cnn3ncccc23)n1 | binding | 1 µM | 100
O=C(O)c1cc(-c2ccc(C3CCNCC3)cc2)c2ccc(-c3ccc(C(F)(F)F)cc3)cc2c1 | cell-free assay, competition with immobilised ligand | 1 µM | 100
O=C(c1ccc(Nc2nccc(-c3cc4ccccc4s3)n2)cc1)N1CCC(N2CCCC2)CC1 | binding, competition with immobilised ligand | 1 µM | 93
